Measurements collected from several papers.
Lines come from different studies, so protocols differ.
Target: Insulin-like growth factor 1 receptor (IGF1R, Homo sapiens, UniProt P08069)

Structure (SMILES) | test | conditions | measurement | value
C[C@H]1CC[C@H](n2c3cnccc3c3cnc(Nc4ccc5c(n4)CCN(C(=O)CO)C5)nc32)CC1 | binding | 1 µM | remaining binding | 100%
COc1ccc2oc(-c3ccc4nc(N)oc4c3)c/c(=N\c3ccccc3NC(=O)CCN)c2c1 | binding | 1 µM | remaining binding | 93%
C1=C/COCc2cc(ccc2OCCN2CCCC2)Nc2nccc(n2)-c2cccc(c2)COC/1 | binding | 0.1 µM | remaining binding | 83%
CCCCC(=O)Nc1ccc(-c2ccc3ncn(CCC)c(=O)c3c2)cn1 | binding, competition with immobilised ligand | 0.5 µM | remaining binding | 98%
CC#CC(=O)N1CCC[C@H]1c1nc(-c2ccc(C(=O)Nc3ccccn3)cc2)c2c(N)nccn12 | enzyme activity, inhibitor | 1 µM | inhibition | 3%
C#Cc1cnc(Nc2ccnc(CO)c2)nc1Nc1ccccc1S(C)(=O)=NC#N (stereo not drawn) | cell-free assay | 1 µM | remaining signal | 36%
CN1CCN(C(=O)c2ccc(NC(=O)Nc3ccc(N(C)c4ccnc(Nc5ccc(CS(C)(=O)=O)cc5)n4)cc3)cc2)CC1 | binding | 1 µM | remaining binding | 100%
C=CC(=O)N1CCC([C@@H]2CCNc3c(C(N)=O)c(-c4ccc(Oc5ccccc5)cc4)nn32)CC1 | cell-free assay | 1 µM | inhibition | 14%
N#Cc1ccc(NC(=O)Nc2ccccc2)cc1 | cell-free assay, competition with immobilised ligand | 25 µM | remaining binding | 100%
